In ChEMBL document CHEMBL4689842, “EUbOPEN Chemogenomics Library wave 1” (2021):

Key:
Assay type in all cases: toxicity, cell-based
Fibroblast = test: Incucyte cell viability with human fibroblast; settings: 10 µM, compound concentration 10 uM; also: filed as whole numbers so only -1 and 0 and 1 occur
HEK-293T [1] = test: Multiplex assay against HEK293T; settings: human;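 as to Population Tubulin-Different-Phenotype (%): share of the cells with healthy nuclei that show this phenotype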
Procedure, shortened: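 Four dyes were applied at seeding to live cells: Hoechst33342, BioTracker Green Microtubule Cytoskeleton Dye, MitoTracker Red and Annexin V Alexa Fluor 680. Imaging after compound addition used a CQ1 microscope at 37°C and 5% CO2. CellPathfinder machine-learning gating then sorted cells into Hoechst high-intensity objects or normal cells, normal cells into healthy, pyknosed or fragmented nuclei, and pyknosed cells into mitotic or apoptotic, with tubulin, mitochondrial-mass and membrane-permeability phenotypes given as per cents of healthy-nucleus cells.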

HEK-293T [2] = test: Incucyte cell viability with HEK293T; settings: human, 10 µM, compound concentration 10 uM; also: filed as whole numbers so only -1 and 0 and 1 occur
[3] = 0 h, replicate number 1, timepoint 0 hours
[4] = 6 h, replicate number 1, timepoint 6 hours
[5] = 6 h, replicate number 2, timepoint 6 hours
[6] = 12 h, replicate number 1, timepoint 12 hours
[7] = 18 h, replicate number 1, timepoint 18 hours
[8] = 24 h, replicate number 1, timepoint 24 hours
[9] = 12 h, 1 µM, compound concentration 1 uM, replicate 1
[10] = 12 h, 1 µM, compound concentration 1 uM, replicate 2
[11] = 12 h, 10 µM, compound concentration 10 uM, replicate 1
[12] = 12 h, 10 µM, compound concentration 10 uM, replicate 2
[13] = 24 h, 1 µM, compound concentration 1 uM, replicate 1
[14] = 24 h, 1 µM, compound concentration 1 uM, replicate 2
[15] = 24 h, 10 µM, compound concentration 10 uM, replicate 1
[16] = 24 h, 10 µM, compound concentration 10 uM, replicate 2
[17] = 48 h, 1 µM, compound concentration 1 uM, replicate 1
[18] = 48 h, 1 µM, compound concentration 1 uM, replicate 2
[19] = 48 h, 10 µM, compound concentration 10 uM, replicate 1
[20] = 48 h, 10 µM, compound concentration 10 uM, replicate 2

Structure (SMILES): Nc1nc2c(c(N3CCNCC3)n1)CCC1=C2[C@@H]2CCCC[C@@H]2O1
- Growth Rate (Fibroblast; [3]): 0
- Growth Rate (Fibroblast; [4]): 1
- Growth Rate (Fibroblast; [5]): 0
- Growth Rate (Fibroblast; [6]): 0
- Growth Rate (Fibroblast; [7]): 0
- Growth Rate (Fibroblast; [8]): 0
- Population Apoptotic (%) (HEK-293T [1]; [9]): 34%
- Population Fragmented Nuclei (%) (HEK-293T [1]; [9]): 7%
- Population Hoechst High Intensity Objects (%) (HEK-293T [1]; [9]): 10%
- Population Membrane Permeable-Phenotype (%) (HEK-293T [1]; [9]): 3%
- Population Mitochondria Different-Phenotype (%) (HEK-293T [1]; [9]): 82%
- Population Mitotic Cells (%) (HEK-293T [1]; [9]): 65%
- Population Normal (%) (HEK-293T [1]; [9]): 89%
- Population Pyknosed Nuclei (%) (HEK-293T [1]; [9]): 50%
- Population Tubulin-Different-Phenotype (%) (HEK-293T [1]; [9]): 48%
- Total Cell Count (HEK-293T [1]; [9]): 236
- Population Apoptotic (%) (HEK-293T [1]; [10]): 21%
- Population Fragmented Nuclei (%) (HEK-293T [1]; [10]): 4%
- Population Healthy Nuclei (%) (HEK-293T [1]; [10]): 41%
- Population Hoechst High Intensity Objects (%) (HEK-293T [1]; [10]): 4%
- Population Membrane Permeable-Phenotype (%) (HEK-293T [1]; [10]): 6%
- Population Mitochondria Different-Phenotype (%) (HEK-293T [1]; [10]): 33%
- Population Mitotic Cells (%) (HEK-293T [1]; [10]): 78%
- Population Normal (%) (HEK-293T [1]; [10]): 95%
- Population Pyknosed Nuclei (%) (HEK-293T [1]; [10]): 53%
- Population Tubulin-Different-Phenotype (%) (HEK-293T [1]; [10]): 25%
- Total Cell Count (HEK-293T [1]; [10]): 217
- Population Apoptotic (%) (HEK-293T [1]; [11]): 76%
- Population Fragmented Nuclei (%) (HEK-293T [1]; [11]): 7%
- Population Healthy Nuclei (%) (HEK-293T [1]; [11]): 33%
- Population Hoechst High Intensity Objects (%) (HEK-293T [1]; [11]): 15%
- Population Membrane Permeable-Phenotype (%) (HEK-293T [1]; [11]): 4%
- Population Mitochondria Different-Phenotype (%) (HEK-293T [1]; [11]): 97%
- Population Mitotic Cells (%) (HEK-293T [1]; [11]): 23%
- Population Normal (%) (HEK-293T [1]; [11]): 84%
- Population Pyknosed Nuclei (%) (HEK-293T [1]; [11]): 59%
- Population Tubulin-Different-Phenotype (%) (HEK-293T [1]; [11]): 98%
- Total Cell Count (HEK-293T [1]; [11]): 238
- Population Apoptotic (%) (HEK-293T [1]; [12]): 58%
- Population Fragmented Nuclei (%) (HEK-293T [1]; [12]): 5%
- Population Healthy Nuclei (%) (HEK-293T [1]; [12]): 32%
- Population Hoechst High Intensity Objects (%) (HEK-293T [1]; [12]): 7%
- Population Membrane Permeable-Phenotype (%) (HEK-293T [1]; [12]): 1%
- Population Mitochondria Different-Phenotype (%) (HEK-293T [1]; [12]): 88%
- Population Mitotic Cells (%) (HEK-293T [1]; [12]): 41%
- Population Normal (%) (HEK-293T [1]; [12]): 92%
- Population Pyknosed Nuclei (%) (HEK-293T [1]; [12]): 61%
- Population Tubulin-Different-Phenotype (%) (HEK-293T [1]; [12]): 95%
- Total Cell Count (HEK-293T [1]; [12]): 200
- Population Apoptotic (%) (HEK-293T [1]; [13]): 49%
- Population Fragmented Nuclei (%) (HEK-293T [1]; [13]): 12%
- Population Healthy Nuclei (%) (HEK-293T [1]; [13]): 59%
- Population Hoechst High Intensity Objects (%) (HEK-293T [1]; [13]): 10%
- Population Membrane Permeable-Phenotype (%) (HEK-293T [1]; [13]): 1%
- Population Mitochondria Different-Phenotype (%) (HEK-293T [1]; [13]): 70%
- Population Mitotic Cells (%) (HEK-293T [1]; [13]): 50%
- Population Normal (%) (HEK-293T [1]; [13]): 89%
- Population Pyknosed Nuclei (%) (HEK-293T [1]; [13]): 28%
- Population Tubulin-Different-Phenotype (%) (HEK-293T [1]; [13]): 47%
- Total Cell Count (HEK-293T [1]; [13]): 298
- Population Apoptotic (%) (HEK-293T [1]; [14]): 18%
- Population Fragmented Nuclei (%) (HEK-293T [1]; [14]): 8%
- Population Hoechst High Intensity Objects (%) (HEK-293T [1]; [14]): 3%
- Population Membrane Permeable-Phenotype (%) (HEK-293T [1]; [14]): 2%
- Population Mitochondria Different-Phenotype (%) (HEK-293T [1]; [14]): 29%
- Population Mitotic Cells (%) (HEK-293T [1]; [14]): 81%
- Population Normal (%) (HEK-293T [1]; [14]): 96%
- Population Pyknosed Nuclei (%) (HEK-293T [1]; [14]): 32%
- Population Tubulin-Different-Phenotype (%) (HEK-293T [1]; [14]): 29%
- Total Cell Count (HEK-293T [1]; [14]): 264
- Population Apoptotic (%) (HEK-293T [1]; [15]): 80%
- Population Fragmented Nuclei (%) (HEK-293T [1]; [15]): 8%
- Population Healthy Nuclei (%) (HEK-293T [1]; [15]): 40%
- Population Hoechst High Intensity Objects (%) (HEK-293T [1]; [15]): 27%
- Population Membrane Permeable-Phenotype (%) (HEK-293T [1]; [15]): 0%
- Population Mitotic Cells (%) (HEK-293T [1]; [15]): 19%
- Population Normal (%) (HEK-293T [1]; [15]): 72%
- Population Pyknosed Nuclei (%) (HEK-293T [1]; [15]): 51%
- Population Tubulin-Different-Phenotype (%) (HEK-293T [1]; [15]): 95%
- Total Cell Count (HEK-293T [1]; [15]): 241
- Population Apoptotic (%) (HEK-293T [1]; [16]): 81%
- Population Fragmented Nuclei (%) (HEK-293T [1]; [16]): 3%
- Population Healthy Nuclei (%) (HEK-293T [1]; [16]): 42%
- Population Hoechst High Intensity Objects (%) (HEK-293T [1]; [16]): 16%
- Population Membrane Permeable-Phenotype (%) (HEK-293T [1]; [16]): 2%
- Population Mitochondria Different-Phenotype (%) (HEK-293T [1]; [16]): 100%
- Population Mitotic Cells (%) (HEK-293T [1]; [16]): 18%
- Population Normal (%) (HEK-293T [1]; [16]): 83%
- Population Pyknosed Nuclei (%) (HEK-293T [1]; [16]): 54%
- Population Tubulin-Different-Phenotype (%) (HEK-293T [1]; [16]): 100%
- Total Cell Count (HEK-293T [1]; [16]): 190
- Population Apoptotic (%) (HEK-293T [1]; [17]): 36%
- Population Healthy Nuclei (%) (HEK-293T [1]; [17]): 79%
- Population Hoechst High Intensity Objects (%) (HEK-293T [1]; [17]): 7%
- Population Membrane Permeable-Phenotype (%) (HEK-293T [1]; [17]): 1%
- Population Mitochondria Different-Phenotype (%) (HEK-293T [1]; [17]): 25%
- Population Mitotic Cells (%) (HEK-293T [1]; [17]): 63%
- Population Normal (%) (HEK-293T [1]; [17]): 92%
- Population Pyknosed Nuclei (%) (HEK-293T [1]; [17]): 11%
- Population Tubulin-Different-Phenotype (%) (HEK-293T [1]; [17]): 26%
- Total Cell Count (HEK-293T [1]; [17]): 532
- Population Apoptotic (%) (HEK-293T [1]; [18]): 12%
- Population Fragmented Nuclei (%) (HEK-293T [1]; [18]): 8%
- Population Healthy Nuclei (%) (HEK-293T [1]; [18]): 76%
- Population Hoechst High Intensity Objects (%) (HEK-293T [1]; [18]): 4%
- Population Membrane Permeable-Phenotype (%) (HEK-293T [1]; [18]): 9%
- Population Mitochondria Different-Phenotype (%) (HEK-293T [1]; [18]): 12%
- Population Mitotic Cells (%) (HEK-293T [1]; [18]): 87%
- Population Normal (%) (HEK-293T [1]; [18]): 95%
- Population Pyknosed Nuclei (%) (HEK-293T [1]; [18]): 14%
- Population Tubulin-Different-Phenotype (%) (HEK-293T [1]; [18]): 35%
- Total Cell Count (HEK-293T [1]; [18]): 420
- Population Apoptotic (%) (HEK-293T [1]; [19]): 66%
- Population Fragmented Nuclei (%) (HEK-293T [1]; [19]): 12%
- Population Healthy Nuclei (%) (HEK-293T [1]; [19]): 48%
- Population Hoechst High Intensity Objects (%) (HEK-293T [1]; [19]): 45%
- Population Membrane Permeable-Phenotype (%) (HEK-293T [1]; [19]): 1%
- Population Mitochondria Different-Phenotype (%) (HEK-293T [1]; [19]): 93%
- Population Mitotic Cells (%) (HEK-293T [1]; [19]): 33%
- Population Normal (%) (HEK-293T [1]; [19]): 54%
- Population Pyknosed Nuclei (%) (HEK-293T [1]; [19]): 39%
- Population Tubulin-Different-Phenotype (%) (HEK-293T [1]; [19]): 96%
- Total Cell Count (HEK-293T [1]; [19]): 288
- Population Apoptotic (%) (HEK-293T [1]; [20]): 74%
- Population Fragmented Nuclei (%) (HEK-293T [1]; [20]): 7%
- Population Healthy Nuclei (%) (HEK-293T [1]; [20]): 54%
- Population Hoechst High Intensity Objects (%) (HEK-293T [1]; [20]): 37%
- Population Membrane Permeable-Phenotype (%) (HEK-293T [1]; [20]): 2%
- Population Mitochondria Different-Phenotype (%) (HEK-293T [1]; [20]): 90%
- Population Mitotic Cells (%) (HEK-293T [1]; [20]): 25%
- Population Normal (%) (HEK-293T [1]; [20]): 62%
- Population Pyknosed Nuclei (%) (HEK-293T [1]; [20]): 37%
- Population Tubulin-Different-Phenotype (%) (HEK-293T [1]; [20]): 91%
- Total Cell Count (HEK-293T [1]; [20]): 217
- Growth Rate (HEK-293T [2]; [3]): 0
- Growth Rate (HEK-293T [2]; [4]): 1
- Growth Rate (HEK-293T [2]; [5]): 0
- Growth Rate (HEK-293T [2]; [6]): 1
- Growth Rate (HEK-293T [2]; 12 h, replicate number 2, timepoint 12 hours): 0
- Growth Rate (HEK-293T [2]; [7]): 0
- Growth Rate (HEK-293T [2]; [8]): 0
